FAS-TE inh – inhibitors of human fatty acid synthase thioesterase domain | recombinant FAS-TE, OMFH fluorogenic substrate, fluorescence endpoint | P49327 | inhibition, % at 15 µM | 0.67% of 360,000 active;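 active = compounds whose normalised, plate-corrected inhibition of enzyme fluorescence in the single-dose primary screen is 50% or more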;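 also: 0% = DMSO with enzyme and 100% = substrate without enzyme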
CaV13 ICDI inh – Primary screen for inhibitors of IQ motif and Ca2+-dependent inactivation inhibitor domain binding in CACNA1D, Förster resonance energy transfer in living cells, …; HEK cells, CFP/YFP FRET ICDI-IQ, plate reader, 10 min; percent FRET-ratio fall versus neutral wells; inhibition, % at 12.3 µM; 0.098% of 340,000 active; AID 743397;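 active = mean replicate inhibition of at least 30% and at least 1% of replicates passing that level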;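 also: 0% = median of the neutral control wells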
CendR NRP1 mod – modulators of CendR peptide binding to human neuropilin-1 | O14786 | FAM-RPARPAR peptide binding to NRP-1, fluorescence polarization | inhibition, % at 25 µM | 0.85% of 360,000 active | AID 602438;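 active = inhibition or corrected inhibition above about 18%, plus a signal ratio from 0.5 to 1.5, limit read from the data, passing the limit was not always enough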
Arr AP2 block – inhibitors of human beta-arrestin and AP2 interaction; 0.31% of 340,000 active; inhibition, % at 10 µM; FITC-arrestin peptide / GST-AP2 beads, flow cytometry; AP2 beta2 appendage carries R879A mutation;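 active = inhibition above a set limit, near 3 SD of compounds lacking own fluorescence, cut at about 54% in these data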;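 also: plate controls were DMSO wells for no effect and 5 µM unlabelled arrestin peptide for full effect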
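Material – AP2 appendage R879A on GSH beads · Buffer or medium – PBS with 0.05% Tween 20 and 0.1% BSA · Probe or stimulus – fluorescein-tagged arrestin peptide at 50 nM final · Incubation – compound with beads 12 min RT, then probe 1 h RT · Detection – high-throughput flow cytometry of beads, ex 488, em 535 nm · Evaluation – percent response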
ADAM17 inh – inhibitors of human ADAM17; P78536; recombinant ADAM17, EDANS/DABCYL FRET peptide cleavage; inhibition, % at 6.95 µM; 0.83% of 370,000 active;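 active = inhibition above the mean of compounds lying between control limits plus 3 SD, set per campaign, cut at about 8.5% in these data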;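 also: 0% = DMSO-only wells as the low control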
Target sequence (P78536 215-824 limits assumed): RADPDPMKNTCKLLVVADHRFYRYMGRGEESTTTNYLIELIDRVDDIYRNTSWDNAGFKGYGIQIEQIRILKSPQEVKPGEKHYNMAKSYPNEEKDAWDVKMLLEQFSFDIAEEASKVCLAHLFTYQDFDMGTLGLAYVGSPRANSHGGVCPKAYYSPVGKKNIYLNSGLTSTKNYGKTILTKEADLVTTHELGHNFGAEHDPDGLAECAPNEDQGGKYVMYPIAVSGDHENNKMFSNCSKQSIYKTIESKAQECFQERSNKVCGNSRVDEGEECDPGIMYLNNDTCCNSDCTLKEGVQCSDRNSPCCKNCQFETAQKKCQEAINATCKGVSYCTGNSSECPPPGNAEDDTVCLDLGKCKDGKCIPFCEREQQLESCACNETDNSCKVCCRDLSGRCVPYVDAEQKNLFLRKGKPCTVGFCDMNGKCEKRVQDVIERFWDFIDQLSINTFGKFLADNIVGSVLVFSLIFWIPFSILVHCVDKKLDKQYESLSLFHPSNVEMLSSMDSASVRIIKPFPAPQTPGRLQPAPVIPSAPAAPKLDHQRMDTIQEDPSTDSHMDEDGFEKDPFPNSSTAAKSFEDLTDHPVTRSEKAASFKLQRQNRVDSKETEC
ADAM10 inh – inhibitors of human ADAM10 | recombinant ADAM10, EDANS/DABCYL FRET peptide cleavage, 3 h | 0.62% of 370,000 active | inhibition, % at 7 µM | AID 720582 | O14672;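 active = inhibition above a per-campaign cutoff equal to the mean of compounds falling between control-based bounds plus 3 SD, cut at about 20% in these data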;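 also: 0% = DMSO wells while the 100% control is not disclosed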
FAS-TE inh conf – FAS thioesterase (human) inhibition, confirmation. 45% of 2,300 active. AID 624325. inhibition, % at 15 µM. shares compounds with FAS-TE inh. recombinant FAS-TE, OMFH fluorogenic substrate, fluorescence;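 active = compounds inhibiting the enzyme by at least 50% at 15 µM in any one of the replicates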;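 also: 0% = enzyme with DMSO only and 100% = wells lacking enzyme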
* = called active by the depositor; i = inactive; . = no result given. In the library only some 2.9% were active in any assay of this set; here they are far more common.

SMILES | FAS-TE inh | CaV13 ICDI inh | CendR NRP1 mod | Arr AP2 block | ADAM17 inh | ADAM10 inh | FAS-TE inh conf
O=C(CCN1C(=O)/C(=C/c2ccccc2Cl)SC1=S)Nc1ccccc1C(=O)O | 71* | -4 | -54 | -10 | -4 | -3 | 77*
CCc1cccc(C)c1NC(=O)COC(=O)c1cc([N+](=O)[O-])ccc1N1CCOCC1 | 68* | -4 | 12 | 0 | -4 | -5 | 69*
C[C@@H]1CN([C@@H](C)CO)C(=O)c2cc(NC(=O)C3CCCCC3)ccc2O[C@@H](C)CCCCO[C@H]1CN(C)S(=O)(=O)c1ccc(Cl)cc1 | 81* | -7 | -8 | . | 7 | 16 | 8
O=C(COc1ccc(Cl)cc1)Nc1ccc(C(=O)O)cc1NC(=O)COc1ccc(Cl)cc1 | 51* | . | -3 | 1 | 2 | 0 | 66*
CC(C)C[C@@]12C(=O)N(c3cccc(Cl)c3)C(=O)N1[C@H](c1ccc(Cl)cc1)[C@@H]1C(=O)N(C3CCCCC3)C(=O)[C@@H]12 | 90* | -11 | 2 | 17 | -3 | -1 | 28
O=C1OCCN1C(=O)[C@H]1[C@H](c2ccc(F)cc2)C(c2cccc(Cl)c2)=NN1c1ccccc1 | 59* | -10 | 7 | 10 | -266 | i | 11
O=S1(=O)N[C@H](Cc2ccccc2)COc2cccc(NCCO)c21 | . | -3 | . | . | -3 | -9 | .
COc1ccc(C(=O)OCC(=O)Nc2ccccc2)cc1[N+](=O)[O-] | 62* | -7 | 0 | 4 | 1 | 0 | 46*
CCOC(=O)c1cc(CC)sc1NC(=O)c1cc([N+](=O)[O-])ccc1N1CCOCC1 | 61* | -6 | 2 | -2 | -2 | 4 | 21
CC1(C)CC[C@]2(C(=O)n3ccnc3)CC[C@]3(C)[C@H](C(=O)C=C4[C@@]5(C)C=C(C#N)C(=O)C(C)(C)[C@@H]5CC[C@]43C)[C@@H]2C1 | 96* | -3 | -130 | 36 | -2 | 4 | 68*
O=C(COC(=O)c1cccc(OC(F)F)c1)NCC1CCCO1 (centres undefined) | -7 | -6 | 20 | 29 | -2 | -14 | .
CC(C)C[C@@]12C(=O)N(c3cccc(Br)c3)C(=O)N1[C@H](c1ccc(Cl)cc1)[C@@H]1C(=O)N(C3CCCCC3)C(=O)[C@@H]12 | 92* | -12 | -4 | 6 | -1 | 0 | 19
COc1ccc(C(=O)OCC(=O)NC(=O)NCc2ccccc2)cc1[N+](=O)[O-] | 26 | -7 | 0 | 9 | 1 | 3 | .
COc1ccc(S[C@]2(C(=O)N3CCN(c4ncccn4)CC3)CC(=O)N(c3ccccc3)[C@@H]2c2ccc(OC)cc2)cc1 | . | . | . | . | 4 | 12 | .
O=C(NCc1ccco1)c1ccc(N2CCCCC2)c([N+](=O)[O-])c1 | -6 | -3 | 4 | 4 | 1 | -2 | .
Cc1ccc(C)c(COC(=O)c2cc([N+](=O)[O-])ccc2N2CCOCC2)c1 | 41 | -6 | 5 | 34 | 5 | 8 | .
O=C(COC(=O)c1cc([N+](=O)[O-])ccc1N1CCOCC1)c1ccc(F)cc1 | 69* | -3 | 2 | 10 | 0 | 3 | 40*
COc1ccc(/C=C2\SC(=S)N(CCCCCC(=O)Nc3cc(C)on3)C2=O)cc1OC | -5 | -3 | -23 | -4 | 3 | 1 | .
CC(=NNc1cc(C)c2ccccc2n1)c1ccccn1 | . | -12 | . | . | -5 | -11 | .
C=CCN1[C@@H](C)COc2cc(N3CCSCC3)ccc2S1(=O)=O | . | . | . | . | 2 | 7 | .
Cc1noc(C)c1S(=O)(=O)Nc1ccc2c(c1)C(=O)N([C@@H](C)CO)C[C@H](C)[C@@H](CN(C)Cc1ccc(C(F)(F)F)cc1)OCCCC[C@H](C)O2 | 14 | -5 | -9 | . | 7 | 12 | .
Cc1ccc(C(=O)CN(C(=O)c2ccc(Cl)c(Cl)c2)N2C(=O)C3C4C=CC(C4)C3C2=O)cc1 (centres undefined) | 61* | -7 | -5 | 15 | -3 | -7 | 30
Cc1c(Cl)c(=O)oc2cc(OCC(=O)N3CCCC(C)C3)ccc12 (centres undefined) | 64* | -5 | -10 | -2 | i | i | 63*
COc1ccc([N+](=O)[O-])cc1NC(=O)C(C)NNC(=O)c1cccc([N+](=O)[O-])c1 (centres undefined) | 56* | -6 | 4 | 9 | 0 | 9 | 53*
COc1ccc(C(=O)Nc2nc3c(s2)CCCC3)cc1S(=O)(=O)N1CCCc2ccccc21 | 63* | -5 | -5 | -2 | 2 | -6 | 17
SMILES | FAS-TE inh | CaV13 ICDI inh | CendR NRP1 mod | Arr AP2 block | ADAM17 inh | ADAM10 inh | FAS-TE inh conf
Cc1occc1C(=O)N/N=C/c1cccs1 | -7 | -8 | 5 | 34 | -3 | -6 | .
CC(C)(C)c1ccc(Cn2cnc(-c3ccc([N+](=O)[O-])cc3)c2)cc1 | 51* | -5 | 2 | 6 | 4 | 5 | 31
COC(=O)[C@@]1(Cc2ccc(OC)cc2)[C@H]2c3cc(C(=O)N4CCCC4)n(CCc4c[nH]c5ccccc45)c3C[C@H]2CN1C(=O)c1ccccc1 | 58* | -5 | -11 | . | 6 | 16 | 23
CNC(=O)c1[nH]cnc1C(=O)N[C@@H](Cc1ccccc1)C(=O)OC(C)(C)C | -4 | -12 | 8 | -9 | 2 | 6 | .
O=C(C(=O)N1CCC(CNS(=O)(=O)c2ccccc2)CC1)c1cc2ccccc2o1 | . | -10 | . | . | -2 | -4 | .
O=C(NCc1ccc(F)cc1)C(C(=O)NCc1ccc(F)cc1)c1ncc(C(F)(F)F)cc1Cl | 58* | 3 | 1 | 12 | 6 | 0 | 62*
Cc1cc(Cl)ccc1NC(=O)COC(=O)c1cc([N+](=O)[O-])ccc1N1CCOCC1 | 77* | -6 | -6 | 2 | 2 | 6 | 79*
Cc1ccc(N2C(=O)c3cccc4c(Oc5ccccc5[N+](=O)[O-])ccc(c34)C2=O)c(C)c1 | 61* | -3 | 8 | 4 | -3 | -6 | 10
O=C1c2ccccc2C(=O)N1OS(=O)(=O)c1ccc(F)cc1 | 71* | -14 | -1 | 11 | -32 | -85 | 50*
COc1ccc([N+](=O)[O-])cc1C(=O)NCCOc1ccc(Cl)cc1 | 63* | -2 | 6 | -1 | 1 | 6 | 68*
O=C(OCn1nnc2ccccc2c1=O)c1ccc(S(=O)(=O)N2CCOCC2)cc1 | 14 | . | -12 | 5 | . | . | .
CC1CCc2c(sc3nc(C(C)(C)C)nc(N4CCN(C(=O)CCl)CC4)c23)C1 (centres undefined) | 41 | -5 | -15 | -1 | 1 | 7 | .
COc1ccc(C(=O)Nc2ccccc2N2CCCCC2)cc1[N+](=O)[O-] | 57* | -18 | 16 | 2 | 1 | 5 | 31
C[C@H]1COc2cc(N3CCSCC3)ccc2S(=O)(=O)N1C | . | . | . | . | -7 | -17 | .
